Each block holds one molecule with its values, some of them ahead of it.
Tests used:
[1] = biological target: Maternal embryonic leucine zipper kinase (Homo sapiens) (UniProt Q14680); assay: Inhibition of human recombinant MELK at 500 nM in presence of ATP by radiometric assay relative to control
[2] = biological target: SRSF protein kinase 3 (Homo sapiens) (UniProt Q9UPE1); assay: Inhibition of human recombinant MSSK1 at 500 nM related to control ULK1
[3] = biological target: T1, Calcium/calmodulin-dependent protein kinase type IV (Homo sapiens) (UniProt Q16566); assay: Inhibition of human recombinant CaMK4 at 500 nM in presence of ATP by radiometric assay relative to control
T1 sequence (whole entry): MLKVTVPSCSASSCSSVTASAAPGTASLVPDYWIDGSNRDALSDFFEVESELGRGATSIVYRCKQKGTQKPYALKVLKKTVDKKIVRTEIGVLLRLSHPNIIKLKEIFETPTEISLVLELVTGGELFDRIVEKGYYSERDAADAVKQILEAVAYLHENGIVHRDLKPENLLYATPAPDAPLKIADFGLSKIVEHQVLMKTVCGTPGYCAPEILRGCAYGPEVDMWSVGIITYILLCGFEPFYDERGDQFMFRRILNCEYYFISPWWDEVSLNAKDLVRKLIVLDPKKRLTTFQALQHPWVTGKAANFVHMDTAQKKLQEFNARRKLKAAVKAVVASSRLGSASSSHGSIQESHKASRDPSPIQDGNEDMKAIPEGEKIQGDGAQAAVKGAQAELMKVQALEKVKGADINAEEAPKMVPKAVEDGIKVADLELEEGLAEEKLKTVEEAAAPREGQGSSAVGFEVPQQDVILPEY

[4] = biological target: Serine/threonine-protein kinase SIK2 (Homo sapiens) (UniProt Q9H0K1); assay: Inhibition of human recombinant QIK at 500 nM in presence of ATP by radiometric assay relative to control
[5] = biological target: Non-receptor tyrosine-protein kinase TYK2 (Homo sapiens) (UniProt P29597); assay: Inhibition of human recombinant TYK2 at 500 nM related to control ULK1
[6] = biological target: Ribosomal protein S6 kinase alpha-4 (Homo sapiens) (UniProt O75676); assay: Inhibition of human recombinant MSK2 at 500 nM related to control ULK1
[7] = biological target: High affinity nerve growth factor receptor (Homo sapiens) (UniProt P04629); assay: Inhibition of human recombinant TRKA at 15 nM in presence of ATP by radiometric assay relative to control
[8] = biological target: Dual specificity protein kinase CLK4 (Homo sapiens) (UniProt Q9HAZ1); assay: Inhibition of human recombinant CLK4 at 15 nM related to control ULK1
[9] = biological target: Leucine-rich repeat serine/threonine-protein kinase 2 (Homo sapiens) (UniProt Q5S007); assay: Inhibition of human recombinant LRRK2 at 15 nM in presence of ATP by radiometric assay relative to control
Homo sapiens = organism: Homo sapiens; assay: Inhibition of human recombinant CK1d at 15 nM related to control ULK1
[10] = biological target: TRAF2 and NCK-interacting protein kinase (Homo sapiens) (UniProt Q9UKE5); assay: Inhibition of human recombinant TNIK at 15 nM related to control ULK1
[11] = biological target: Tyrosine-protein kinase receptor UFO (Homo sapiens) (UniProt P30530); assay: Inhibition of human recombinant AXL at 15 nM in presence of ATP by radiometric assay relative to control
Summary of the method: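 Panel of 327 recombinant human kinases, each assayed in vitro by radiometric activity assay in duplicate at a single inhibitor concentration per compound, chosen with reference to its ULK1 inhibition. Activity remaining was expressed as percent of vehicle control, and percent inhibition was calculated as 100 minus percent activity remaining.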

[12] = biological target: MAP kinase-activated protein kinase 3 (Homo sapiens) (UniProt Q16644); assay: Inhibition of human recombinant MAPKAPK3 at 15 nM related to control ULK1
[13] = biological target: Cyclin-dependent kinase 12 (Homo sapiens) (UniProt Q9NYV4); assay: Inhibition of human recombinant CRK7 at 15 nM related to control ULK1
[14] = biological target: Fibroblast growth factor receptor 3 (Homo sapiens) (UniProt P22607); assay: Inhibition of human recombinant FGFR3 at 40 nM related to control ULK1
[15] = biological target: Cyclin-dependent kinase 5 (Homo sapiens) (UniProt Q00535); assay: Inhibition of human recombinant CDK5 at 40 nM in presence of ATP by radiometric assay relative to control
[16] = biological target: T2, Tyrosine-protein kinase receptor TYRO3 (Homo sapiens) (UniProt Q06418); assay: Inhibition of human recombinant TYRO3 at 40 nM in presence of ATP by radiometric assay relative to control
T2 sequence (whole entry): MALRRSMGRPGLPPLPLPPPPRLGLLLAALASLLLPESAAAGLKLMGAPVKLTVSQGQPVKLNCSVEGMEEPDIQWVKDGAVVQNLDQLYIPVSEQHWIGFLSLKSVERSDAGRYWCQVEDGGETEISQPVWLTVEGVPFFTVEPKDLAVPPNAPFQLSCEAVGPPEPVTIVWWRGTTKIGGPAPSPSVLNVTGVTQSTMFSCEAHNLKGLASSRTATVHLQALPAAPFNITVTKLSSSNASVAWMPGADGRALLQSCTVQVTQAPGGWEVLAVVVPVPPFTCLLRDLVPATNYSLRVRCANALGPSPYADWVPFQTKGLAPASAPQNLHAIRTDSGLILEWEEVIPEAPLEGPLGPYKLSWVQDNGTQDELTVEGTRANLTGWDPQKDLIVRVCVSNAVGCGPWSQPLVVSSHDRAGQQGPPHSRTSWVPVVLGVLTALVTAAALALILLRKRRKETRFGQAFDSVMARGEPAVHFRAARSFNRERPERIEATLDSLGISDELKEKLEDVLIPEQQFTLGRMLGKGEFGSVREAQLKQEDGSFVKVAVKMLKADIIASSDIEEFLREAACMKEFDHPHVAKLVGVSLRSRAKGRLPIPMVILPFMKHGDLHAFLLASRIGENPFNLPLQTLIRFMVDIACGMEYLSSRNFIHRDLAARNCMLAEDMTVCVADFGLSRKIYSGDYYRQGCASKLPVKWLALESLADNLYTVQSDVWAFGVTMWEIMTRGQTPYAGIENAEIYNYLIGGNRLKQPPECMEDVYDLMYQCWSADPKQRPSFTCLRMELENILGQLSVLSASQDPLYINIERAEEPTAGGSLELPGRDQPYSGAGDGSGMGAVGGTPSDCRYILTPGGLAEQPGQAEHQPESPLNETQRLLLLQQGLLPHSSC

Sequence of Fibroblast growth factor receptor 3 (Homo sapiens) (P22607 23-806 limits assumed): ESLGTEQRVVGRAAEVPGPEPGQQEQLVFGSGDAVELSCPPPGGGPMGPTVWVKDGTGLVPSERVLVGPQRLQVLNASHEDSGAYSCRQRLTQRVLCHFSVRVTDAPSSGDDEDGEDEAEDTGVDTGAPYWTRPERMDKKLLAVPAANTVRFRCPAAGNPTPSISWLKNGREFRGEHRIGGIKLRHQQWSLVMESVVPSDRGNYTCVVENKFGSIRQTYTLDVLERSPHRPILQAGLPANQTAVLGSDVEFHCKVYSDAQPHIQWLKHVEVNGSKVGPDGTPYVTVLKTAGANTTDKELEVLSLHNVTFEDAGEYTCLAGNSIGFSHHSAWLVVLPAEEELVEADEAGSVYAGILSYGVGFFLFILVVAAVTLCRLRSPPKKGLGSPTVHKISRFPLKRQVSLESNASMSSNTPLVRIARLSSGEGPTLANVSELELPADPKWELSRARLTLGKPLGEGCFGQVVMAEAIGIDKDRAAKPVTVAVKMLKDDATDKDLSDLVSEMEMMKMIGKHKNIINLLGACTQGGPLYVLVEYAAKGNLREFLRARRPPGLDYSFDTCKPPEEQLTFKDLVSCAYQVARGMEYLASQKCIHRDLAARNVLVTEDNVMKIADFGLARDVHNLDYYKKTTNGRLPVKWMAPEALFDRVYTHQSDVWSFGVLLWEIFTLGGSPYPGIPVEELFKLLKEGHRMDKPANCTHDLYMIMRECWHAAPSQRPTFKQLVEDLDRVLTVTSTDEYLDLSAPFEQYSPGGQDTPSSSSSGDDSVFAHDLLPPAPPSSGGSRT
Sequence of Leucine-rich repeat serine/threonine-protein kinase 2 (Homo sapiens) (Q5S007 whole entry): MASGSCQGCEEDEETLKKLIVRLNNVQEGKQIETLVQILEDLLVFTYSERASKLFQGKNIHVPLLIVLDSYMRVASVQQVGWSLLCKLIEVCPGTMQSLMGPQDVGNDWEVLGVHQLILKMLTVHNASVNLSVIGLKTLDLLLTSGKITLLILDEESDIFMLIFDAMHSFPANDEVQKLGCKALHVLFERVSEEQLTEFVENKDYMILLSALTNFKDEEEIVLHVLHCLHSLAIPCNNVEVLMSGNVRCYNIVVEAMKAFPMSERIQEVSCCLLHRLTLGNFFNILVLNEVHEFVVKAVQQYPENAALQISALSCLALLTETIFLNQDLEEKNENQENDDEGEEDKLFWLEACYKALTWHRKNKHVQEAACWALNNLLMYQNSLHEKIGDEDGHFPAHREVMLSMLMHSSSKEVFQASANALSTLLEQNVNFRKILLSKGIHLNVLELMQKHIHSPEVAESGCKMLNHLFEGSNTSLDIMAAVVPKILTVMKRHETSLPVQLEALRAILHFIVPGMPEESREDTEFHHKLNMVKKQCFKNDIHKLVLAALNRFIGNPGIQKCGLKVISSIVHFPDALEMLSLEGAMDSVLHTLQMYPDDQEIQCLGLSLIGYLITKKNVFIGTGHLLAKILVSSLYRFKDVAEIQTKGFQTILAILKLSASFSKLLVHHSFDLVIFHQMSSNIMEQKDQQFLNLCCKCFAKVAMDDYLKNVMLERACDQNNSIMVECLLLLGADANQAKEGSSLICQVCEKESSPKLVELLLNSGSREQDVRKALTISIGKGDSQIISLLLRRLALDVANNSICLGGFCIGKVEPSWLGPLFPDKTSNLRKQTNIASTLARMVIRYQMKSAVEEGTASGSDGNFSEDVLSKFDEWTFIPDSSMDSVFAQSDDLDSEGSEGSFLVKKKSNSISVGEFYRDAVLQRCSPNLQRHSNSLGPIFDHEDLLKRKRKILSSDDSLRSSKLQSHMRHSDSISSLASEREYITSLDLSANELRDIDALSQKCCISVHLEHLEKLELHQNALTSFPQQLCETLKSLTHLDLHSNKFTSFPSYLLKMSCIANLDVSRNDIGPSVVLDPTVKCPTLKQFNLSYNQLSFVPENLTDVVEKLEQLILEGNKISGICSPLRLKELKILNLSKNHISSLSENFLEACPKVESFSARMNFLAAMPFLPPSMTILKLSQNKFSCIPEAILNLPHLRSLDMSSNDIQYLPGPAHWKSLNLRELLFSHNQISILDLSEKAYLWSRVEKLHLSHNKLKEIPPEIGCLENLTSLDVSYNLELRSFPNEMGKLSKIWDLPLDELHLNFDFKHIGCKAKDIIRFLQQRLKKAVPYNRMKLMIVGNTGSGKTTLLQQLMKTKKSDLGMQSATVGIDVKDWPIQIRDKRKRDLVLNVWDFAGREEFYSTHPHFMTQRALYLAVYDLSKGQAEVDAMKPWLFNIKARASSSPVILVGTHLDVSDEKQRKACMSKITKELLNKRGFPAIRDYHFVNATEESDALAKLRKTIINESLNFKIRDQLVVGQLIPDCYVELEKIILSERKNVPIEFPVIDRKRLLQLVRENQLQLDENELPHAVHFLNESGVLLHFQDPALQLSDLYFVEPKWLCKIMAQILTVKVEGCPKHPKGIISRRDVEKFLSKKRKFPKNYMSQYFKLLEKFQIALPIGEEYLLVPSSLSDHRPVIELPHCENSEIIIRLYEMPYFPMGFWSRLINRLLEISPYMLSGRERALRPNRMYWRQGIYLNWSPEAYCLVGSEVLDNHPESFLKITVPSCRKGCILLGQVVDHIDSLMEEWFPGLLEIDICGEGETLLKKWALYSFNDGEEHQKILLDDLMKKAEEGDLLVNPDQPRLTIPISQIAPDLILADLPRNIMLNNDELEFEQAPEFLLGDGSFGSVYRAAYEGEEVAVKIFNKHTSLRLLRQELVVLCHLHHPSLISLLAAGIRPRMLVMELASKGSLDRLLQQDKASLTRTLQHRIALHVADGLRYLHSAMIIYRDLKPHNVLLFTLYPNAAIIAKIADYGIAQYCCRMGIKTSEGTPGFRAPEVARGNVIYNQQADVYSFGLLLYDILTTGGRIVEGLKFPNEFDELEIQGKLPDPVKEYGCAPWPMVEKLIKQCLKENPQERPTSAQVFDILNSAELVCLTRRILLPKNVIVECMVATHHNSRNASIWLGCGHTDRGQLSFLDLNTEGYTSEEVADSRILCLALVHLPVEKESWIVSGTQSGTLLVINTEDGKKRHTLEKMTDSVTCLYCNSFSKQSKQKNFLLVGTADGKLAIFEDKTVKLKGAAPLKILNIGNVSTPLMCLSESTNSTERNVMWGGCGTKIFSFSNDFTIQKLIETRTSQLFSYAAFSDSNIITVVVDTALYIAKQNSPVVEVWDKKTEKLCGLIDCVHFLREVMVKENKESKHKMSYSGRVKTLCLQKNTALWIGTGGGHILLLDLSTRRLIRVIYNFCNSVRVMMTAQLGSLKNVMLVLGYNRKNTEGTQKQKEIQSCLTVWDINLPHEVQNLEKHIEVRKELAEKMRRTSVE
Sequence of Non-receptor tyrosine-protein kinase TYK2 (Homo sapiens) (P29597 whole entry): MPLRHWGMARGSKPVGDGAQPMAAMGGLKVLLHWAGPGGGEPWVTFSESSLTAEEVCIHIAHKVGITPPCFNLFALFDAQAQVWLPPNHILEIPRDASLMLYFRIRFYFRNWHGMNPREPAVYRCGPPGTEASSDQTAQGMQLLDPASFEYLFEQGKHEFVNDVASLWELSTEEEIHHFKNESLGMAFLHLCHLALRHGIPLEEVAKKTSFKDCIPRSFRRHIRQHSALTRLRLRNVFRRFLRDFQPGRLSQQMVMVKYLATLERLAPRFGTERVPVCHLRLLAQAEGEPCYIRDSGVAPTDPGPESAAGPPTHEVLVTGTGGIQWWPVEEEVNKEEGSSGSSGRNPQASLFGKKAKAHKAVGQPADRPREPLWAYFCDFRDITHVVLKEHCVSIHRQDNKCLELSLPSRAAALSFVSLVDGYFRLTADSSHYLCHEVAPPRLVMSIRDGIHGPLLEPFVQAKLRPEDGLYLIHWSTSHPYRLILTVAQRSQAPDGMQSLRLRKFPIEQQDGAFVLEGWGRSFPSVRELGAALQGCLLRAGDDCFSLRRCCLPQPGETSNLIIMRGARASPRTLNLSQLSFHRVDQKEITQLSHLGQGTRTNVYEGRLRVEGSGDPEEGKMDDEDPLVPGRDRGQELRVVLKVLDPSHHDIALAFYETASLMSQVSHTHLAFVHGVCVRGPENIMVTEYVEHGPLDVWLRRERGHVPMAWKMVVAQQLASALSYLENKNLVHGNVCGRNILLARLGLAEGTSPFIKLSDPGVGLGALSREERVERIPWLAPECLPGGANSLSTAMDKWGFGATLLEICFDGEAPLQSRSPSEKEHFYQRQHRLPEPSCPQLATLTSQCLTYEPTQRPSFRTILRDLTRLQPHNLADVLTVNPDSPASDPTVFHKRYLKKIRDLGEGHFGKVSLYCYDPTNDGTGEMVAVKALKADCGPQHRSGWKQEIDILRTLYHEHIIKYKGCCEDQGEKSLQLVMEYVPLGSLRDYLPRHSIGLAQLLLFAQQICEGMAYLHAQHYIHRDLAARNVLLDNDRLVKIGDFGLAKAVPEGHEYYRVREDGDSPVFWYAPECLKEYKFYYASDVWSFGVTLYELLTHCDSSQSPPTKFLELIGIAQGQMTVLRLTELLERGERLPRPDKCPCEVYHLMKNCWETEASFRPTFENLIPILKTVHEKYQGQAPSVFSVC
Sequence of SRSF protein kinase 3 (Homo sapiens) (Q9UPE1 whole entry): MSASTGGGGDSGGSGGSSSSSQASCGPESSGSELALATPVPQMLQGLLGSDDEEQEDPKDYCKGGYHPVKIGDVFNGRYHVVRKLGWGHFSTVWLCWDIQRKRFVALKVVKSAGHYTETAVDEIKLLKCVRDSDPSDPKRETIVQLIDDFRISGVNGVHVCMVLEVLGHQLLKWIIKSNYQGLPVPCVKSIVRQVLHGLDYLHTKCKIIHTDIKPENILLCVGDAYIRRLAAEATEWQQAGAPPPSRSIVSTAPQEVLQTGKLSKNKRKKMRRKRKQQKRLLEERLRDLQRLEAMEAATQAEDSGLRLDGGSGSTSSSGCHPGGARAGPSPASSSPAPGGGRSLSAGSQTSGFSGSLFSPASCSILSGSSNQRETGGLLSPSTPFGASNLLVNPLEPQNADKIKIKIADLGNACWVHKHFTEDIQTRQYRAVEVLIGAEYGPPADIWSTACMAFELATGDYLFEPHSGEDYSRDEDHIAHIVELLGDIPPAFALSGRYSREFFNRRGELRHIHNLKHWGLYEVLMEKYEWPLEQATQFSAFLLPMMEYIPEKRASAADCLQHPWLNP

inhibition [1]: 0%
fold change (FC) [2]: 0.2
inhibition [3]: 0%
inhibition [4]: 0%
fold change (FC) [5]: 1.05
fold change (FC) [6]: 0
Structure (SMILES): CNC(=O)c1ccccc1Oc1nc(Nc2cc(OC)c(OC)c(OC)c2)ncc1Br

inhibition [7]: 0%
fold change (FC) [8]: 0.94
inhibition [9]: 3%
fold change (FC) (Homo sapiens): 0.03
fold change (FC) [10]: 0.06
inhibition [11]: 11%
fold change (FC) [12]: 0
fold change (FC) [13]: 0.05
Structure (SMILES): CC(C)[C@H](NC(=O)c1cc(-c2cnn3cc(-c4ccc(OCCN5CCCCC5)cc4)cnc23)cs1)C(F)(F)F

fold change (FC) [14]: 0
inhibition [15]: 47%
inhibition [16]: 0%
Structure (SMILES): O=C(N[C@@H](C1CC1)C(F)(F)F)c1cc(-c2cnn3cc(-c4ccc(F)cc4)cnc23)cs1

Reference: ChEMBL document CHEMBL5653631, “A Potent and Selective ULK1 Inhibitor Suppresses Autophagy and Sensitizes Cancer Cells to Nutrient Stress” (iScience, 2018)
